Laboratory results published in ChEMBL document CHEMBL3817728, “Synthesis, Evaluation, and Mechanism Study of Novel Indole-Chalcone Derivatives Exerting Effective Antitumor Activity Through Microtubule Destabilization in Vitro and in Vivo” (J Med Chem, 2016).
The source made the active and inactive calls. No cut-off for these calls is given here.

Key:
HCT-8 = experiment: Resistance index, ratio of IC50 for human HCT8/VCT cells to IC50 for human HCT8 cells; assay type: functional
A549 [1] = experiment: Induction of apoptosis in human A549 cells assessed as necrotic cells at 1 nM after 24 hrs by annexin V-FITC/propidium iodide staining-based flow cytometric method (reference value: 0.03%); assay type: functional
[2] = Cytotoxicity against human HCT8 cells assessed as cell viability after 48 hrs by MTT assay; assay type: functional, cell-based; conditions: HCT-8, 48 h
In short: (§1)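 Cancer cell lines treated with compound for 48 h, and viability read by MTT assay. IC50 given as mean ± SD from at least three independent experiments.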

A549 [3] = experiment: Induction of apoptosis in human A549 cells assessed as viable cells at 10 nM after 24 hrs by annexin V-FITC/propidium iodide staining-based flow cytometric method (reference value: 98.9%); assay type: functional; conditions: A549, 24 h, read-out: Activity
In short: (§2)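 A549 cells exposed 24 h or 48 h at indicated concentrations, then trypsinized, harvested and stained with Annexin V-FITC and PI; flow cytometry quadrants scored as necrotic (upper left), late apoptotic (upper right), live (bottom left) and early apoptotic (bottom right). Five independent experiments, representative shown.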

[4] = Metabolic stability in Sprague-Dawley rat liver microsomes assessed as compound remaining at 150 mins in presence of NADPH regenerating system by HPLC method; assay type: ADME; conditions: read-out: Stability
In short: (§3)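 Rat liver microsomes incubated with compound at 37 ℃ for indicated times in buffer containing NADPH regenerating system; residual parent determined by HPLC.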

A549 [5] = experiment: Induction of apoptosis in human A549 cells assessed as viable cells at 10 nM after 48 hrs by annexin V-FITC/propidium iodide staining-based flow cytometric method (reference value: 98.1%); assay type: functional; conditions: A549, 48 h, read-out: Activity; in short: as §2
HeLa = experiment: Cytotoxicity against human HeLa cells assessed as cell viability after 48 hrs by MTT assay; assay type: functional, cell-based; in short: as §1
Tubulin (Sus scrofa) [6] = target: T1, Tubulin (Sus scrofa) (UniProt P02554+P02550); experiment: Inhibition of [3H]-colchicine binding to porcine brain tubulin at 5 uM relative to control
T1 sequence (P02550 whole entry, looked up): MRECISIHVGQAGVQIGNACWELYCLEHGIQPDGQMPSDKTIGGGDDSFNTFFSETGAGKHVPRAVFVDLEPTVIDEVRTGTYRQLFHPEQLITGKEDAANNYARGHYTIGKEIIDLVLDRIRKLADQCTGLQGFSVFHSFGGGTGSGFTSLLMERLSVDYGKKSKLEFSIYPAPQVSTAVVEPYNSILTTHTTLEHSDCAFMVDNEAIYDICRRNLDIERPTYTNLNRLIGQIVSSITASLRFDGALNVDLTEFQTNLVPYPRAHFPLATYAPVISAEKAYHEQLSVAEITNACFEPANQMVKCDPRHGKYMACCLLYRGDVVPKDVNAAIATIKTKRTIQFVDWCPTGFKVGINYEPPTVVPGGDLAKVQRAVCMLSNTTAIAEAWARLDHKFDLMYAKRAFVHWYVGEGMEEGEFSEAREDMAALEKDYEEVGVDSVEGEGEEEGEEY
T1 sequence (P02554 whole entry, looked up): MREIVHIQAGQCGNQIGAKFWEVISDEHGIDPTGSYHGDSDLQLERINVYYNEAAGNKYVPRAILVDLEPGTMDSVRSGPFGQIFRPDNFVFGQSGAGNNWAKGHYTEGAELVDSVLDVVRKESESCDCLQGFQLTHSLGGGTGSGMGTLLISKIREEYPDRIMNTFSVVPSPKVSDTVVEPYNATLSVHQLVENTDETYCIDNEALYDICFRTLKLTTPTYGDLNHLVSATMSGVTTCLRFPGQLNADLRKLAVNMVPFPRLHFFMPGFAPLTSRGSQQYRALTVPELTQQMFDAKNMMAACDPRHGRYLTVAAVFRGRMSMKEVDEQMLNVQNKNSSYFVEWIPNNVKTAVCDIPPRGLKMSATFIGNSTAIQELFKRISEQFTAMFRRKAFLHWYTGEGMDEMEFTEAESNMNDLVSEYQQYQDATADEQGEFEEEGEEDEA
In short: (§4)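 Competition with [3H]colchicine at 5 μM; test agents at 5 or 1 μM. Mean ± SD of at least three independent experiments.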

A2780 = experiment: Cytotoxicity against human A2780 cells assessed as cell viability after 48 hrs by MTT assay; assay type: functional, cell-based; conditions: A2780, 48 h; in short: as §1
A549 [7] = experiment: Induction of apoptosis in human A549 cells assessed as early apoptotic cells at 1 nM after 24 hrs by annexin V-FITC/propidium iodide staining-based flow cytometric method (reference value: 1.07%); assay type: functional
A549 [8] = experiment: Induction of apoptosis in human A549 cells assessed as necrotic cells at 3 nM after 48 hrs by annexin V-FITC/propidium iodide staining-based flow cytometric method (reference value: 0.01%); assay type: functional; in short: as §2
[9] = Metabolic stability in Sprague-Dawley rat liver microsomes assessed as compound remaining at 90 mins in presence of NADPH regenerating system by HPLC method; assay type: ADME; conditions: read-out: Stability
In short: (§5)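 Test compound incubated with rat liver microsomes at 37 ℃ in buffer containing an NADPH regenerating system for the stated time. Remaining parent compound was quantified by HPLC.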

[10] = Metabolic stability in Sprague-Dawley rat liver microsomes assessed as compound remaining at 30 mins in presence of NADPH regenerating system by HPLC method; assay type: ADME; conditions: read-out: Stability; in short: as §5
[11] = Metabolic stability in Sprague-Dawley rat liver microsomes assessed as compound remaining at 60 mins in presence of NADPH regenerating system by HPLC method; assay type: ADME; conditions: read-out: Stability; in short: as §5
A549 [12] = experiment: Disruption of microtubule network in human A549 cells assessed as multinucleation at 10 nM after 24 hrs by Hoechst 33342 staining-based laser scanning confocal microscopic analysis; assay type: cell-based
In short: (§6)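 A549 cells plated in confocal dishes and incubated with compound for 24 h. Cells were then fixed and stained, and microtubule and spindle organization was imaged by laser confocal microscopy. Experiments done five times; representative results shown.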

A549 [13] = experiment: Induction of apoptosis in human A549 cells assessed as late apoptotic cells at 10 nM after 24 hrs by annexin V-FITC/propidium iodide staining-based flow cytometric method (reference value: 0.01%); assay type: functional
A549 [14] = experiment: Induction of apoptosis in human A549 cells assessed as necrotic cells at 10 nM after 24 hrs by annexin V-FITC/propidium iodide staining-based flow cytometric method (reference value: 0.03%); assay type: functional
A549 [15] = experiment: Induction of apoptosis in human A549 cells assessed as late apoptotic cells at 1 nM after 48 hrs by annexin V-FITC/propidium iodide staining-based flow cytometric method (reference value: 0.01%); assay type: functional
A549 [16] = experiment: Induction of apoptosis in human A549 cells assessed as early apoptotic cells at 10 nM after 24 hrs by annexin V-FITC/propidium iodide staining-based flow cytometric method (reference value: 1.07%); assay type: functional
BJ = experiment: Cytotoxicity against human BJ cells assessed as growth inhibition after 48 hrs by MTT assay; assay type: cell-based
In short: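 Non-tumorigenic cells given 48 h compound exposure, and viability read by MTT. IC50 is mean ± SE from dose-response curves of at least three independent experiments. HUVECs were kept quiescent in endothelial cell medium with 0.5% fetal calf serum and no growth factor.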

MCF7 = experiment: Cytotoxicity against human MCF7 cells assessed as cell viability after 48 hrs by MTT assay; assay type: functional, cell-based; conditions: MCF7, 48 h; in short: as §1
A549 [17] = experiment: Induction of apoptosis in human A549 cells assessed as early apoptotic cells at 3 nM after 48 hrs by annexin V-FITC/propidium iodide staining-based flow cytometric method (reference value: 1.95%); assay type: functional
A549 [18] = experiment: Induction of apoptosis in human A549 cells assessed as viable cells at 1 nM after 24 hrs by annexin V-FITC/propidium iodide staining-based flow cytometric method (reference value: 98.9%); assay type: functional; conditions: A549, 24 h, read-out: Activity; in short: as §2
Tubulin (Sus scrofa) [19] = target: T1, Tubulin (Sus scrofa); experiment: Inhibition of [3H]-colchicine binding to porcine brain tubulin at 1 uM relative to control; in short: as §4
A549 [20] = experiment: Induction of apoptosis in human A549 cells assessed as early apoptotic cells at 1 nM after 48 hrs by annexin V-FITC/propidium iodide staining-based flow cytometric method (reference value: 1.95%); assay type: functional
A549 [21] = experiment: Antitumor activity against human A549 cells xenografted in BALB/c nude mouse assessed as tumor growth inhibition at 30 mg/kg, ip administered every other day for 1 month measured every other day post dose relative to vehicle-treated control; assay type: functional; conditions: read-out: TGI
A549 [22] = experiment: Disruption of mitochondrial membrane potential in human A549 cells assessed as red fluorescence intensity at 1 nM after 24 hrs by JC1 staining-based flow cytometric method (reference value: 99.2%); assay type: functional
A549 [23] = experiment: Induction of apoptosis in human A549 cells assessed as late apoptotic cells at 1 nM after 24 hrs by annexin V-FITC/propidium iodide staining-based flow cytometric method (reference value: 0.01%); assay type: functional
[24] = Metabolic stability in Sprague-Dawley rat liver microsomes assessed as compound remaining at 120 mins in presence of NADPH regenerating system by HPLC method; assay type: ADME; conditions: read-out: Stability; in short: as §3
A549 [25] = experiment: Disruption of microtubule network in human A549 cells assessed as multipolarization of spindle at 10 nM after 24 hrs by Hoechst 33342 staining-based laser scanning confocal microscopic analysis; assay type: cell-based; in short: as §6
A549 [26] = experiment: Disruption of mitochondrial membrane potential in human A549 cells assessed as red fluorescence intensity at 3 nM after 24 hrs by JC1 staining-based flow cytometric method (reference value: 99.2%); assay type: functional

Structure (SMILES): COc1ccc2c(/C=C(\C)C(=O)c3cc(OC)c(OC)c(OC)c3)c[nH]c2c1
- Ratio IC50 (HCT-8): 0.42
- Activity (A549 [1]): 1.45%
- IC50 [2]: 6 nM
- viability at 0.01 µM (A549 [3]): 60.4%
- remaining at 2.5 h [4]: 54.1%
- viability at 0.01 µM (A549 [5]): 15.6%
- IC50 (HeLa): 7 nM
- inhibition (Tubulin (Sus scrofa) [6]): 96%
- IC50 (A2780): 8 nM
- Activity (A549 [7]): 12.8%
- Activity (A549 [8]): 2.69%
- remaining at 1.5 h [9]: 73.7%
- remaining at 0.5 h [10]: 85.6%
- remaining at 1 h [11]: 80.5%
- Activity (A549 [12]): Active
- Activity (A549 [13]): 12.41%
- Activity (A549 [14]): 2.94%
- Activity (A549 [15]): 14.6%
- Activity (A549 [16]): 25.27%
- IC50 (BJ): 8920 nM
- IC50 (MCF7): 6 nM
- Activity (A549 [17]): 26.8%
- viability at 0.001 µM (A549 [18]): 83.7%
- inhibition (Tubulin (Sus scrofa) [19]): 82%
- Activity (A549 [20]): 18.9%
- inhibition in vivo at 30 mg/kg (A549 [21]): 66.1%
- Activity (A549 [22]): 97.2%
- Activity (A549 [23]): 2.12%
- remaining at 2 h [24]: 66.3%
- Activity (A549 [25]): Active
- Activity (A549 [26]): 53.9%
